# sPLA2-III inh – Inhibits HGIII-sPLA2 liposome hydrolysis, primary screen | QFRET BODIPY PC-A2 liposome hydrolysis, fluorescence | inhibition, % at 12.2 µM | 370,000 tested, 0.56% active;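 active = inhibition above mean plus 3 SD of compounds lying within the high and low control bounds, cut at about 19% in these data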;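 also: 0% = median of test compound wells and 100% = no enzyme DMSO wells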
# Target sequence (Q9NZ20 whole entry, looked up): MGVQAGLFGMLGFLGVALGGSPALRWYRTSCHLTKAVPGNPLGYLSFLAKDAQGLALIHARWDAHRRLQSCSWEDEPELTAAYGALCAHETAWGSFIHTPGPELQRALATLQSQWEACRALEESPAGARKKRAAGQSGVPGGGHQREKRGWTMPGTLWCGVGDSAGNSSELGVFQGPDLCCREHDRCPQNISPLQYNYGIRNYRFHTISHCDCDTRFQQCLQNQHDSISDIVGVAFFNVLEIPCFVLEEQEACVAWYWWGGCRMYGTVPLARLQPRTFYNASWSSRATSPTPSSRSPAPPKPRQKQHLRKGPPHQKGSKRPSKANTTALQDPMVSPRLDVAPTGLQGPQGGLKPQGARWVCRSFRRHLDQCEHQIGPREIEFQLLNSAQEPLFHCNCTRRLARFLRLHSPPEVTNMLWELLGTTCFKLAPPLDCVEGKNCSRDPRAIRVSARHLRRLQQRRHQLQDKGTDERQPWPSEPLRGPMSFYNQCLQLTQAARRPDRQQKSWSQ
# ARFGAP1 inh – inhibits rat ARF GTPase activating protein 1; Arfgap1-stimulated ARF1 GTP hydrolysis, GDP FP detection; 360,000 tested, 0.26% active; Q62848; AID 651572; inhibition, % at 16.5 µM;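 active = inhibition above a per-plate limit, mean inhibition of low control wells plus 3 SD, cut at about 25% in these data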;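 also: 0% = DMSO wells with enzyme and 100% = wells lacking Arfgap1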
# Target sequence (Q62848 1-136 limits assumed): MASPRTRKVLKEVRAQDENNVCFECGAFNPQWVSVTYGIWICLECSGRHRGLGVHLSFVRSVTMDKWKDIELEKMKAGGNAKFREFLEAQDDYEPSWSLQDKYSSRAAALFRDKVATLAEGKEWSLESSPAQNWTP
#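 material = rat Arfgap1 catalytic domain, aa 1-136 | also added = human ARF1(Δ1-17)-GTP substrate | compound dosing = one concentration, 16.5 µM, DMSO 1.26% | times = GTP hydrolysis reaction 2 h at 25 °C | measured by = FP, GDP Alexa 633 tracer displaced from anti-GDP antibody, 620/688 nm | evaluation = percent inhibition of Arfgap1-stimulated GTP hydrolysis | replication = single well per compound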
# SKKanGAS inh – inhibitors of SKKanGAS S. pyogenes growth in kanamycin (SK-promoter or general growth effect); BacTiter-Glo, 6 h; inhibition, % at 7.5 µM; 300,000 tested, 1.3% active; AID 1662;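 active = mean replicate score, as percent of positive control median, at least 50; inconclusive = mean below 50 but one replicate at or above 50; inactive = mean and every replicate below 50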;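 also: strain carries kanamycin resistance gene driven by streptokinase promoter and grows in 40 µg/ml kanamycin; loss of luminescence reflects streptokinase promoter inhibition or plain growth inhibition; 0% = median of DMSO wells and 100% = positive control at its reference dose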
# Calb FLC – affects C. albicans growth with fluconazole; C. albicans CaCi-2 + fluconazole, Alamar Blue growth, 48 h; growth inhibition, % (test concentration not listed); 300,000 tested, 0.57% active; AID 1979;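 active = growth inhibition above about 58% in most replicates, limit read from the data, passing the limit was not always enough; inconclusive = exactly half the replicates above a set limit; inactive = most replicates below a set limit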;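 also: all wells also contain fluconazole at 8 µg/ml as a sub-toxic cotreatment; 0% = median of DMSO wells and 100% = median of geldanamycin control wells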
# ASAP1 inh – blocks human ASAP1-stimulated Arf1 GTP hydrolysis. AID 624377. Q9ULH1. 360,000 tested, 0.19% active. GDP FP detection. inhibition, % at 16.5 µM; in the data active = inhibition above about 25%;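 also: 0% = vehicle with enzyme and substrate and 100% = no enzyme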
# ARFGAP1 confirm – confirmation of rat ARFGAP1 inhibitors; shares compounds with ARFGAP1 inh; ARFGAP1-stimulated ARF1 GTP hydrolysis, GDP tracer FP; inhibition, % at 16.5 µM; 890 tested, 30% active;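 active = average inhibition over triplicates above the hit cutoff set in the earlier primary screen, cut at about 25% in these data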;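 also: 0% = Arfgap1 plus ARF1-GTP with DMSO and 100% = wells lacking Arfgap1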
# * marks the source's active call; other numbers are inactive results; ? = inconclusive; / = not tested or not shown. Most compounds without a hit are left out; they make up all but 2.3% or so of the library.
SMILES,sPLA2-III inh,ARFGAP1 inh,SKKanGAS inh,Calb FLC,ASAP1 inh,ARFGAP1 confirm
COc1ccc2c(c1)C(c1ccc(C)o1)=NNC(c1cccnc1)=N2,-2,25*,13,32,-6,1
Cc1ccc(NC(=O)NNC(=O)COc2ccc([N+](=O)[O-])cc2)cc1C,-18,32*,6,-8,21,34*
CCOC(=O)C1=C(Nc2ccc(Br)cc2)C(=O)N(CC)C1,5,-7,/,/,2,/
CC(C)C(=O)Nc1cc2c3c(c1)CCC(=O)N3CCC2,6,25*,0,1,-13,-9
COc1ccc(-n2c(C)c(C)c3c(NCCN(C)C)ncnc32)cc1,-6,5,3,-15,-6,/
COc1ccccc1NC(=O)Cc1csc(NC(=S)Nc2ccc(C)cc2)n1,-33,27*,58*,-5,12,9
CC(=O)c1ccc(CCCc2ccc(C(C)=O)cc2)cc1,-11,17,/,/,7,/
CCOC(=O)CNC(=O)c1c(C)nn(C)c1Cl,8,25*,-2,-5,6,3
CCCC(=O)OC12CCCN(C1)/C(=C/c1ccc(OC)cc1)C2 (stereo unspecified),4,/,/,/,/,/
Cc1ncsc1C(=O)N1N=C2/C(=C/c3ccccc3)CCCC2C1c1ccccc1 (stereo unspecified),1,30*,30,4,-6,-2
COc1ccc(C(=O)Nc2ccccc2C(=O)Nc2ccc(C(=O)O)cc2)cc1,-5,-1,4,16,2,/
C=C1C(=O)[C@]23C[C@H]1CC[C@H]2[C@]1(C)CCC[C@@](C)(C(=O)OC)[C@H]1C[C@@H]3O,3,/,/,/,/,/
COC(=O)C1=C(C)N(Cc2ccccc2C(F)(F)F)C(=NCc2ccccc2)NC1c1ccc(C(F)(F)F)cc1 (stereo unspecified),-10,25*,/,/,3,11
CC(=O)N1CCc2c(sc(NC(=O)c3ccc(S(=O)(=O)N(C)CC4CCCO4)cc3)c2C(N)=O)C1 (stereo unspecified),-7,29*,/,/,4,1
O=C(NC1CCCC1)C1CCN(S(=O)(=O)c2ccc3[nH]c(=O)oc3c2)CC1,-5,/,/,/,/,/
Cc1cccc(CNC(=O)NC2CCCCN(Cc3cccc(Cl)c3)C2=O)c1 (stereo unspecified),6,/,/,/,/,/
NC(c1csc(NC(=O)Nc2cccc(Cl)c2)n1)c1ccccc1Cl (stereo unspecified),14,-3,/,/,2,/
COC(=O)/C(C#N)=C/c1ccc(C)o1,12,25*,-3,3,7,-4
COc1ccc(-n2c(C)cc(/C=C3\SC(=S)NC3=O)c2C)cc1,1,-1,17,-2,-9,/
COc1cccc(C(=O)Cn2c(Br)nc3c2c(=O)n(C)c(=O)n3C)c1,2,28*,-20,-1,0,5
CN(Cc1ccccc1)C(=O)c1nc[nH]c1C(=O)N(C)Cc1ccccc1,-3,27*,/,/,4,-4
CCOC(=O)c1ccc(NC(=S)N(CCCN2CCCC2)Cc2cccs2)cc1,6,25*,-3,-27,1,-3
COc1ccc(N2CCN(C(=O)c3ccc(C(C)(C)C)cc3)CC2)cc1,7,28*,1,-1,4,-4
COc1ccc(OC)c(-n2nnnc2SCC(=O)Nc2ccc3c(c2)OCCO3)c1,-5,49*,1,1,11,45*
N#Cc1ccc(S(=O)(=O)NCC2CCN(C(=O)C(=O)c3cc4ccccc4o3)CC2)cc1,-14,-5,/,/,15,/
SMILES,sPLA2-III inh,ARFGAP1 inh,SKKanGAS inh,Calb FLC,ASAP1 inh,ARFGAP1 confirm
Cn1c(=O)cc(Nc2ccccc2)[nH]c1=O,-3,-9,6,8,-7,/
COC(=O)C12C=C3CC(c4ccc(OC)cc4)=C3C(=O)N1Cc1[nH]c3ccccc3c1C2 (stereo unspecified),-5,/,/,/,/,/
CC1(C)CCC(C)(C)c2cc(NC(=O)c3ccc(C(=O)O)cc3)ccc21,-28,/,/,/,/,/
COc1ccc(C=NNC(=O)NN=Cc2ccc(OC)c(OC)c2)cc1OC,-3,38*,/,/,6,55*
CCn1c(CNC(=O)c2cccs2)nnc1SCC(=O)Nc1ccc(Cl)cc1,5,31*,-4,10,2,-3
O=C(CSc1nnc(COc2ccc(Cl)cc2)n1Cc1ccco1)Nc1cccc2ccccc12,-31,/,/,/,/,/
COc1cccc(CNC(=O)C2CCN(c3nc(OC)nc(OC)n3)CC2)c1,6,/,/,/,/,/
CN1c2ccsc2/C(=N/Nc2ccccc2)CS1(=O)=O,13,29*,60*,-19,-2,1
COc1ccc(NC(=O)NNC(=O)COc2ccc3cc(Br)ccc3c2)cc1OC,-36,51*,0,0,8,85*
Cn1c(/C(C#N)=C/c2ccc(O)cc2)nc2ccccc21,-4,25*,6,1,9,3
CCCCCn1nnnc1C1(C)CCCC(=O)N1Cc1ccco1 (stereo unspecified),3,/,/,/,/,/
Cc1cccc(-c2nnc(SCC(=O)c3ccc(F)cc3)n2C)c1,-34,/,/,/,/,/
CCCN(CCC)S(=O)(=O)c1cccc(C(=O)Nc2ccc3c(c2)OCO3)c1,-20,47*,-7,?,17,2
CCNC(=O)N1CCN(c2ccc(N3CCN(Cc4ccccc4)[C@@H](C)C3)c(C)c2)[C@@H](C)C1,18,3,/,/,7,/
COc1cc(OC)cc(C(=O)Nc2ccccc2-c2nnn(CC(=O)Nc3cc(C)on3)n2)c1,-8,25*,30,4,10,31*
CC1=C(C(=O)O)N2C(=O)C(NC(=O)c3c(F)cccc3F)C2SC1 (stereo unspecified),2,-4,/,/,6,/
C=CCNC(=O)/C=C/c1cccs1,0,1,-4,7,-2,/
CCCOc1ccc(-c2cc(C(=O)NCC3CCCO3)c3ccccc3n2)cc1 (stereo unspecified),8,27*,2,-11,-22,7
CC(C)CNc1ccc2c(c1)OC[C@@H](CC(C)C)NS2(=O)=O,-2,/,/,/,/,/
CN1CCN(c2ccc(Cl)cc2NC(=O)/C=C/c2cccc(F)c2)CC1,2,31*,8,-17,22,19
Cc1ccccc1NC(=O)Cc1nc(COC(=O)c2cc([N+](=O)[O-])ccc2N)cs1,-37,29*,36,3,0,23

# Source: PubChem BioAssay
